Source: ChEMBL document CHEMBL1142206, “Cysteine protease inhibitors block Toxoplasma gondii microneme secretion and cell invasion” (Antimicrob Agents Chemother, 2007)
Calls of active or inactive are those of the source. The calls are words filed in the database; no cut-off is given here.

Columns and labels:
[1] = system: Toxoplasma gondii; experiment: Inhibition of Toxoplasma gondii 2F1 invasion in HFF cells assessed as beta-galactosidase activity at 10 uM; format: functional, organism-based
Method in brief: (§1)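 2F1 tachyzoites in invasion medium (DMEM, 1% FBS, 10 mM HEPES) at 4 × 10^6/ml, preincubated 15 min at room temperature with inhibitor (10 or 50 μM) or DMSO, then loaded onto HFF monolayers for 30 min at 37°C, 5% CO2. Washed six times with cold PBS containing Ca/Mg, lysed, and β-gal measured with CPRG (45 min, 37°C) at A550. Two independent experiments in duplicate.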

[2] = system: Toxoplasma gondii; experiment: Inhibition of Toxoplasma gondii 2F1 invasion in HFF cells by red/green invasion assay; format: functional, organism-based; conditions: 2F1, HFF
Method in brief: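 Red/green assay: 2F1 parasites (5 × 10^7/ml in invasion medium) preincubated 15 min at room temperature with inhibitor (0.1 to 100 μM) or DMSO, then put on HFF for 15 min at 37°C. After fixation, attached parasites were stained with rabbit anti-SAG1 before permeabilization and invaded ones with MAb 9E11 after 0.1% Triton; DAPI marked nuclei. Associated parasites per host nucleus normalized to solvent control; three experiments, eight fields/well.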

[3] = system: Toxoplasma gondii; experiment: Inhibition of microneme protein secretion in Toxoplasma gondii 2F1
[4] = system: Toxoplasma gondii; experiment: Inhibition of Toxoplasma gondii 2F1 invasion in HFF cells assessed as beta-galactosidase activity at 50 uM relative to control; format: functional; conditions: 2F1, HFF; method in brief: as §1
[5] = system: Toxoplasma gondii; experiment: Effect on gliding motility in Toxoplasma gondii RH at 50 uM; format: functional, organism-based
Method in brief: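 RH tachyzoites in HHE medium (HBSS, 10 mM HEPES, 1 mM EGTA), pretreated 15 min at room temperature with 50 μM inhibitor or DMSO, then allowed to glide 15 min at 37°C on slides coated with 50% FBS or poly-L-lysine. Fixed, and SAG1-containing trails stained with MAb 9E11 and visualized by epifluorescence at ×600.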

[6] = system: Toxoplasma gondii; experiment: Reduction of AMA1 secretion in Toxoplasma gondii 2F1 at 50 uM; format: functional, organism-based
Method in brief: (§2)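 2F1 parasites in DGH medium (DMEM, 2 mM glutamine, 10 mM HEPES), ~3–6 × 10^7 per reaction, pretreated 15 min at room temperature with 50 μM inhibitor or DMSO. Induced secretion used 2 min at 37°C with 1% ethanol; basal secretion used 20 min at 37°C without ethanol. Supernatant (ESA) immunoblotted for MIC2, AMA1, MIC5, MIC10 and GRA1; chemiluminescence quantified by CCD.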

[7] = system: Toxoplasma gondii; experiment: Reduction of MIC10 secretion in Toxoplasma gondii 2F1 at 50 uM; format: functional, organism-based; method in brief: as §2
[8] = system: Toxoplasma gondii; experiment: Reduction of MIC5 secretion in Toxoplasma gondii 2F1 at 50 uM; format: functional, organism-based; method in brief: as §2

| SMILES | Activity [1] | other results |
| --- | --- | --- |
| Cc1cccc(C)c1C(=O)OCC(=O)[C@@H](N)CC(N)=O | inactive | – |
| O=c1oc(Cl)c(Cl)c2ccccc12 | inactive | IC50 [2]: 12.5 µM |
| CC(=O)N[C@@H](Cc1ccc(O)cc1)C(=O)N[C@@H](CCCNC(=N)N)C(=O)N[C@@H](CCCCN)C(=O)N[C@H](/C=C/S(=O)(=O)c1ccccc1)CC(N)=O | inactive | – |
| CC(=O)N1CCC[C@H]1C(=O)N[C@@H](CCCCN)C(=O)N[C@@H](CC(C)C)C(=O)N[C@H](/C=C/S(=O)(=O)c1ccccc1)CC(N)=O | inactive | – |
| CCOC(=O)C1OC1C(=O)N[C@@H](CC(C)C)C(=O)NCCc1ccc(O)cc1 (stereo partly drawn) | inactive | – |
| CN1CCN(C(=O)N[C@@H](Cc2ccccc2)C(=O)N[C@H](/C=C/S(=O)(=O)c2ccccc2)CCc2ccccc2)CC1 | inactive | – |
| Cc1cccc(C)c1C(=O)OCC(=O)CN | inactive | – |
| CCC(C)[C@H](NC(=O)C1OC1C(=O)NCC(C)C)C(=O)N1CCC[C@@H]1C(=O)O (stereo partly drawn) | inactive | – |
| CC(=O)N[C@@H](Cc1ccc(O)cc1)C(=O)N[C@@H](CCCCN)C(=O)N[C@@H](CCCNC(=N)N)C(=O)N[C@H](/C=C/S(=O)(=O)c1ccccc1)CC(N)=O | inactive | – |
| CC(=O)N[C@@H](Cc1ccc(O)cc1)C(=O)N[C@@H](CCCNC(=N)N)C(=O)N[C@@H](CC(C)C)C(=O)N[C@H](/C=C/S(=O)(=O)c1ccccc1)CC(N)=O | inactive | – |
| CC(C)C[C@H](/C=C/S(=O)(=O)c1ccccc1)NC(=O)[C@@H](CC(C)C)NC(=O)[C@@H](CC(C)C)NC(=O)Cc1cc(I)c(O)c([N+](=O)[O-])c1 | inactive | – |
| CC(C)C[C@@H](NC(=O)N1CCOCC1)C(=O)N[C@@H](/C=C/S(=O)(=O)c1ccccc1)CCc1ccccc1 | – | IC50 [3]: 25 µM; inhibition at 50 µM [4]: 70%; IC50 [2]: 10 µM; Activity [5]: Active; Activity [6]: Active; Activity [7]: Active; Activity [8]: Active |
| CC(C)C[C@@H](/C=C/S(C)(=O)=O)NC(=O)[C@H](CC(C)C)NC(=O)[C@H](CC(C)C)NC(=O)[C@@H](N)Cc1ccc(O)cc1 | inactive | – |
| Cc1cccc(C)c1C(=O)OCC(=O)[C@@H](N)CC(C)C | inactive | – |
| CCOC(=O)[C@H]1O[C@@H]1C(=O)N[C@@H](CC(C)C)C(=O)NCCC(C)C | inactive | – |
| Cc1cccc(C)c1C(=O)OCC(=O)[C@@H](N)CCCNC(=N)N | inactive | – |
| CC(=O)N1CCC[C@H]1C(=O)N[C@@H](CCCCN)C(=O)N[C@@H](CCCCN)C(=O)N[C@H](/C=C/S(=O)(=O)c1ccccc1)CC(N)=O | inactive | – |
| CC(=O)N[C@@H](Cc1ccc(O)cc1)C(=O)N[C@@H](CCCCN)C(=O)N[C@@H](CC(C)C)C(=O)N[C@H](/C=C/S(=O)(=O)c1ccccc1)CC(N)=O | inactive | – |
| CC(=O)N[C@@H](Cc1ccc(O)cc1)C(=O)N[C@@H](CCCCN)C(=O)N[C@@H](CCCCN)C(=O)N[C@H](/C=C/S(=O)(=O)c1ccccc1)CC(N)=O | inactive | – |
| CC(=O)N1CCC[C@H]1C(=O)N[C@@H](CCCNC(=N)N)C(=O)N[C@@H](CC(C)C)C(=O)N[C@H](/C=C/S(=O)(=O)c1ccccc1)CC(N)=O | inactive | – |
| CC(=O)N1CCC[C@H]1C(=O)N[C@@H](CCCNC(=N)N)C(=O)N[C@@H](CCCCN)C(=O)N[C@H](/C=C/S(=O)(=O)c1ccccc1)CC(N)=O | inactive | – |
| CC(=O)N1CCC[C@H]1C(=O)N[C@@H](CCCCN)C(=O)N[C@@H](CCCNC(=N)N)C(=O)N[C@H](/C=C/S(=O)(=O)c1ccccc1)CC(N)=O | inactive | – |
| CC(C)C[C@H](/C=C/S(=O)(=O)c1ccccc1)NC(=O)[C@@H](CC(C)C)NC(=O)[C@@H](CC(C)C)NC(=O)OCc1ccccc1 | inactive | IC50 [3]: 50 µM; inhibition at 50 µM [4]: 50%; IC50 [2]: 12.5 µM; Activity [5]: Active; Activity [6]: Active; Activity [7]: Active; Activity [8]: Active |
| CC(C)C[C@H](NC(=O)[C@H]1O[C@@H]1C(=O)O)C(=O)NCCCCN=C(N)N | inactive | – |
